According to ChEMBL document CHEMBL1165965, “Synthesis and structure-activity relationships of 1,2,3,4-tetrahydropyrido[2,3-b]pyrazines as potent and selective inhibitors of the anaplastic lymphoma kinase” (Bioorg Med Chem, 2010):

Key:
[1] = molecular target: T1, Ephrin type-B receptor 6 (Homo sapiens) (UniProt O15197); experiment: Inhibition of EPHB6 at 1 uM
T1 sequence (whole entry): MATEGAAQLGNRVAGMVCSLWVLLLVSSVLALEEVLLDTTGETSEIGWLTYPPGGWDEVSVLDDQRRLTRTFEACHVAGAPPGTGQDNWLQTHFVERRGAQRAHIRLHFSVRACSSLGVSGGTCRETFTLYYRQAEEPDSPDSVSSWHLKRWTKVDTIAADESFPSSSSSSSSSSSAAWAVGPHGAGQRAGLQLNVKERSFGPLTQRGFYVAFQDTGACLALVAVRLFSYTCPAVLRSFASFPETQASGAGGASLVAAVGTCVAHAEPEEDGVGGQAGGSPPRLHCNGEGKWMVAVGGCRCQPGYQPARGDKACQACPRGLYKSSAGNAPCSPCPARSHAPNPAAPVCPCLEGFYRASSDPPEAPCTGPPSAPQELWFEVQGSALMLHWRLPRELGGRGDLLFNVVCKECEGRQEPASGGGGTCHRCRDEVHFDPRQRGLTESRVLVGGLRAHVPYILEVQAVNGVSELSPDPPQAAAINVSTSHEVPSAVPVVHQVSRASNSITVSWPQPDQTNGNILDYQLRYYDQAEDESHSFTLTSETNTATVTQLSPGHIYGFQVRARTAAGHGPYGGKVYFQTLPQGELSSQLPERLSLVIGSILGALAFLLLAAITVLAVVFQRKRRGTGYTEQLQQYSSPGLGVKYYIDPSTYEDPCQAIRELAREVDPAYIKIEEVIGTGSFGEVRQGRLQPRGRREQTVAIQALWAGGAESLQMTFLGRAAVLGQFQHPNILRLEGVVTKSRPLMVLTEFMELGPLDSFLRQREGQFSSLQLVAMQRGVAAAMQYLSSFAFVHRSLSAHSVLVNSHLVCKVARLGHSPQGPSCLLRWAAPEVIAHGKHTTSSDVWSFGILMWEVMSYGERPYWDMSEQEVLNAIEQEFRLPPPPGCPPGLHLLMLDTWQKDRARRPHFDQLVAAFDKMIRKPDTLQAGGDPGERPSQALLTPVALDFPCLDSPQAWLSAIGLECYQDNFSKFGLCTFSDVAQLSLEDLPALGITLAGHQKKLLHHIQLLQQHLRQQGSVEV

[2] = molecular target: T2, Serine/threonine-protein kinase STK11 (Homo sapiens) (UniProt Q15831); experiment: Inhibition of LKB1 at 1 uM
T2 sequence (whole entry): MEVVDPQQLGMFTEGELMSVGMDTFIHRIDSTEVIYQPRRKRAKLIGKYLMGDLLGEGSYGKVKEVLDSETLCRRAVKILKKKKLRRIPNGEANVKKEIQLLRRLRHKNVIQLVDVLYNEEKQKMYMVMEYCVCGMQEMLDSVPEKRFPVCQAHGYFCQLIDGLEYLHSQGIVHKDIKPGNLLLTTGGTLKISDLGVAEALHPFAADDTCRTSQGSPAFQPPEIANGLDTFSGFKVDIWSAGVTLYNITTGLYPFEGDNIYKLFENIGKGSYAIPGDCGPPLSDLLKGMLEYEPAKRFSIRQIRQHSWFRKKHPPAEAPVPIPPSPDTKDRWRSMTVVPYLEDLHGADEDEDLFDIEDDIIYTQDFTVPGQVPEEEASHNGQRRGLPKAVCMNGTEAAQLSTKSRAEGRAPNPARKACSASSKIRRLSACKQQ
Summary of the method: (§1)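 Single-concentration screen on the Ambit KINOMEscan platform, run against a panel of 250–400 kinases. Per-kinase inhibition was also summarized as S(90), the fraction of kinases inhibited by more than 90%.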

[3] = molecular target: Casein kinase I isoform gamma-3 (Homo sapiens) (UniProt Q9Y6M4); experiment: Inhibition of CSNK1G3 at 1 uM
Sequence of Casein kinase I isoform gamma-3 (Homo sapiens) (Q9Y6M4 whole entry, looked up, canonical isoform): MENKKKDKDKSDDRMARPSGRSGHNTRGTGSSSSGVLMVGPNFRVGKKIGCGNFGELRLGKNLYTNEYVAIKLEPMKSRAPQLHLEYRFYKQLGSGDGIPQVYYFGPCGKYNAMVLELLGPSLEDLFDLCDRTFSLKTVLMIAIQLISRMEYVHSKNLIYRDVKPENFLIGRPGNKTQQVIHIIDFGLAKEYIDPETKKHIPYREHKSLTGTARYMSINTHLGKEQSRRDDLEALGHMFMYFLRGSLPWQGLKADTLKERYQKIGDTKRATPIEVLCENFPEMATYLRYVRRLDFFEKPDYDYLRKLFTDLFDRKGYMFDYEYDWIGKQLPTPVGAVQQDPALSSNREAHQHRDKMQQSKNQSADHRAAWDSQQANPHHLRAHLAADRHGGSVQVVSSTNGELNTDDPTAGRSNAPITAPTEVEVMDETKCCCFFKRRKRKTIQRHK
Summary of the method: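 Single-concentration screen using Ambit Bioscience KINOMEscan technology across a panel of 250–400 kinases. Per-kinase inhibition from this screen was summarized as S(90), the fraction of kinases inhibited by more than 90%.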

[4] = molecular target: Atypical kinase COQ8A, mitochondrial (Homo sapiens) (UniProt Q8NI60); experiment: Inhibition of ADCK3 at 1 uM
Sequence of Atypical kinase COQ8A, mitochondrial (Homo sapiens) (Q8NI60 163-647 limits assumed): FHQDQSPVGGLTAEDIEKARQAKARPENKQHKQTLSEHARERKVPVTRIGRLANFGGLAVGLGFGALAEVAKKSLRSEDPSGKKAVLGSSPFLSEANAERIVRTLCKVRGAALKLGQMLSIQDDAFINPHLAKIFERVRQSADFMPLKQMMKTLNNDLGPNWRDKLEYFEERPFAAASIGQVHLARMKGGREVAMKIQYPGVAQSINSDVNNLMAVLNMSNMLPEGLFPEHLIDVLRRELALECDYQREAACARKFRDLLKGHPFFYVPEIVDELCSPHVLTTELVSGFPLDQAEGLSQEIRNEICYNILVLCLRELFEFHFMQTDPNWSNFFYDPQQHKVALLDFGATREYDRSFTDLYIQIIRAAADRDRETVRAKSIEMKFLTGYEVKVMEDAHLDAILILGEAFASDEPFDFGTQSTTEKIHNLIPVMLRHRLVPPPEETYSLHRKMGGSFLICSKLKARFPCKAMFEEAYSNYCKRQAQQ
Summary of the method: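 Ambit KINOMEscan screen at a single concentration across a 250–400 kinase panel, recorded as percent inhibition. Selectivity was expressed as S(90), the fraction of kinases inhibited >90%.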

[5] = Inhibition of FLT3 ITD mutant at 1 uM; summary of the method: as §1
[6] = molecular target: Phosphatidylinositol 4-phosphate 3-kinase C2 domain-containing subunit beta (Homo sapiens) (UniProt O00750); experiment: Inhibition of PIK3C2B at 1 uM
Sequence of Phosphatidylinositol 4-phosphate 3-kinase C2 domain-containing subunit beta (Homo sapiens) (O00750 whole entry, the tested form may be a part, canonical isoform): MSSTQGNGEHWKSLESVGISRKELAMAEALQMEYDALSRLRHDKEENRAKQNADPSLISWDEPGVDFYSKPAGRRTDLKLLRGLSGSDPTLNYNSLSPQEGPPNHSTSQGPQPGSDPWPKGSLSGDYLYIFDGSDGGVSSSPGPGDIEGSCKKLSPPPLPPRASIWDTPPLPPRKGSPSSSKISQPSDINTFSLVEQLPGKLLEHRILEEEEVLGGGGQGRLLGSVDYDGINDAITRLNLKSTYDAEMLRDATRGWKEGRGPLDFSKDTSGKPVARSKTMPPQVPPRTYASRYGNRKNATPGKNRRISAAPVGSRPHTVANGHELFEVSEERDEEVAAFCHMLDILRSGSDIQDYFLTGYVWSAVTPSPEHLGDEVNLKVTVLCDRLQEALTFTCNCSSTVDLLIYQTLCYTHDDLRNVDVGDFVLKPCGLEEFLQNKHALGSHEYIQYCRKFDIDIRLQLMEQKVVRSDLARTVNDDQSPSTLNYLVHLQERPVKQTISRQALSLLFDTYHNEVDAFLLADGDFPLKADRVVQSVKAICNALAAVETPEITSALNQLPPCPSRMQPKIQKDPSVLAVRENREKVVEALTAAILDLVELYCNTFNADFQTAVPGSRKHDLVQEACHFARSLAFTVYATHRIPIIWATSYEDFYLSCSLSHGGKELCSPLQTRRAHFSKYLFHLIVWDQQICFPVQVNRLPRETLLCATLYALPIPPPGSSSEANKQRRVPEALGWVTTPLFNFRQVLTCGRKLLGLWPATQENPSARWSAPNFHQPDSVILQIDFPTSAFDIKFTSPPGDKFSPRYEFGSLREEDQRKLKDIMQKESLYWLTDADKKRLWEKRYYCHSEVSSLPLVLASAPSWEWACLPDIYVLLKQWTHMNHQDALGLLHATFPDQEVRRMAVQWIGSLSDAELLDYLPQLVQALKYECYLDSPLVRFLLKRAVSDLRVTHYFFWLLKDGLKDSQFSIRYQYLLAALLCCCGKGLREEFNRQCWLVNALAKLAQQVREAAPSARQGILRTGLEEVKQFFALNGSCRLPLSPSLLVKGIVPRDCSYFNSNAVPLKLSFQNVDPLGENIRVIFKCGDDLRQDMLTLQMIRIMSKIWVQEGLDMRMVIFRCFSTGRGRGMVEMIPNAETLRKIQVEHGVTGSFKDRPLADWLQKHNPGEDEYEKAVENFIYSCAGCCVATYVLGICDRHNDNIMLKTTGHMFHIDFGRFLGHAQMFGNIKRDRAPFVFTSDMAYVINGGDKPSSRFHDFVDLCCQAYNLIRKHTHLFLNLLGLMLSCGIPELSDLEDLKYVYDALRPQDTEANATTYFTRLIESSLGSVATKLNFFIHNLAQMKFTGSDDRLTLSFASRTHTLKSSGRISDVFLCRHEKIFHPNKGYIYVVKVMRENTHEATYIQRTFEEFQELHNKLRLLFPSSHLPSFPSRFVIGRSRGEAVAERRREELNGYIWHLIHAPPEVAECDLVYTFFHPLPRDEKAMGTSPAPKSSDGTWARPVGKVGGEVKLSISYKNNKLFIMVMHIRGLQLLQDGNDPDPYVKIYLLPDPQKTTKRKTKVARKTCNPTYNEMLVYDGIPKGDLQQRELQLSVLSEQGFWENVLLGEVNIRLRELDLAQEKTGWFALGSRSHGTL

[7] = molecular target: T3, Phosphatidylinositol 4,5-bisphosphate 3-kinase catalytic subunit delta isoform (Homo sapiens) (UniProt O00329); experiment: Inhibition of PIK3CD at 1 uM
T3 sequence (whole entry): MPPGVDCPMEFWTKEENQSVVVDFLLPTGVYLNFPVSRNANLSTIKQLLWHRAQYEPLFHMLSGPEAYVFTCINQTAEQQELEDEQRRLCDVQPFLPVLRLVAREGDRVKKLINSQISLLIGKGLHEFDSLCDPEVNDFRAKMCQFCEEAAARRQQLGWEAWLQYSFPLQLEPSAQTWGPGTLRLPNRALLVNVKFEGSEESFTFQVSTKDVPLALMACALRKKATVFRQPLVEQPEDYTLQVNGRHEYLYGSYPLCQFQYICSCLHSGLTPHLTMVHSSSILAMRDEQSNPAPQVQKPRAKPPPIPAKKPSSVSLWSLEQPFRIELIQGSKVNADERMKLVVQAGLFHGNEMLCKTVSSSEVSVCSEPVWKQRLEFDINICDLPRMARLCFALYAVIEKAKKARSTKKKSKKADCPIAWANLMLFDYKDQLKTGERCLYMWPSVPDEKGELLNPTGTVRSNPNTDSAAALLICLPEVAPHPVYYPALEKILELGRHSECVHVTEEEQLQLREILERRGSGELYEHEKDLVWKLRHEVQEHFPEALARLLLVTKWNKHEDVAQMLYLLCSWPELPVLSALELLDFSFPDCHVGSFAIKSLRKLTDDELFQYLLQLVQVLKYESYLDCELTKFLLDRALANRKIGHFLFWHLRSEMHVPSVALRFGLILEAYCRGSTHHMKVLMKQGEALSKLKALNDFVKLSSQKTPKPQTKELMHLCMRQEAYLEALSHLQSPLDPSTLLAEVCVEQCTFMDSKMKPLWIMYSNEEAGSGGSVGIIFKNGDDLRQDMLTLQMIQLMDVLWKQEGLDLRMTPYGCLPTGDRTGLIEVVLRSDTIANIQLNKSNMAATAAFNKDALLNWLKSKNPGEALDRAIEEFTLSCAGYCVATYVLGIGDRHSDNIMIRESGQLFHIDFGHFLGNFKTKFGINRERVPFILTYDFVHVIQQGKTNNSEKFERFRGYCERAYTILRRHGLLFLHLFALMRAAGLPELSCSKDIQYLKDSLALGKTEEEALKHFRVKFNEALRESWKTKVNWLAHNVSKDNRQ

Row | Structure (SMILES) | inhibition [1] | inhibition [2] | inhibition [3] | inhibition [4] | inhibition [5] | inhibition [6] | inhibition [7]
1 | CN1CCN(c2ccc(-c3cnc4c(c3)N(Cc3cc(Cl)ccc3Cl)CCN4)cn2)CC1 | 76% | < 50% | < 50% | < 50% | < 50% | < 50% | < 50%
2 | CN1CCN(c2ccc(-c3cnc4c(c3)N(Cc3cc(Cl)ccc3C(F)(F)F)CCN4)cn2)CC1 | 89% | < 50% | < 50% | < 50% | 90% | < 50% | < 50%
3 | CN1CCN(c2ccc(-c3cnc4c(c3)N(Cc3c(F)ccc(F)c3Cl)CCN4)cn2)CC1 | 95% | < 50% | < 50% | < 50% | < 50% | < 50% | < 50%
4 | O=C(c1ccc(-c2cnc3c(c2)N(Cc2cc(Cl)ccc2C(F)(F)F)CCN3)cc1)N1CCC(N2CCCC2)CC1 | – | < 50% | < 50% | < 50% | < 50% | – | –
5 | COC1CCN(C(=O)c2ccc(-c3cnc4c(c3)N(Cc3cc(Cl)ccc3C(F)(F)F)CCN4)cc2)CC1 | – | < 50% | < 50% | < 50% | < 50% | – | –
6 | FC(F)(F)c1ccc(Cl)cc1CN1CCNc2ncc(-c3ccnc(N4CCNCC4)c3)cc21 | 97% | < 50% | < 50% | < 50% | 74% | < 50% | < 50%
7 | CN1CCN(c2ccc(-c3cnc4c(c3)N(Cc3cc(F)ccc3F)CCN4)cn2)CC1 | 68% | < 50% | < 50% | < 50% | < 50% | < 50% | < 50%
8 | O=C(c1ccc(-c2cnc3c(c2)N(Cc2cc(Cl)ccc2C(F)(F)F)CCN3)cc1)N1CCCCC1 | – | < 50% | < 50% | < 50% | < 50% | – | –
9 | CC(=O)N1CCN(c2cc(-c3cnc4c(c3)N(Cc3cc(Cl)ccc3C(F)(F)F)CCN4)ccn2)CC1 | 92% | < 50% | < 50% | < 50% | < 50% | < 50% | < 50%
10 | O=C(O)c1ccc(-c2cnc3c(c2)N(Cc2cc(Cl)ccc2C(F)(F)F)CCN3)cc1 | – | < 50% | < 50% | < 50% | < 50% | – | –
